Calls of active or inactive are those of the source. The rule behind the calls is not given here.
Columns and labels:
MCF7 [1] = assay: Induction of reactive oxygen species generation in human MCF7 cells assessed as decrease in cell viability at 10 uM in presence of N-acetyl cysteine after 48 hrs by alamarBlue assay; assay type: functional, cell-based
In short: (§1)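 MCF-7 cells were seeded at 2.5×10^4 cells/mL and left to adhere. They were pre-treated 1 h with N-acetyl cysteine (1 mM) or Trolox (100 μM), then exposed to test agents for 48 h. Viability was measured by alamarBlue fluorescence as % of ethanol vehicle control. Mean of three independent experiments.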

MCF7 [2] = assay: Cell cycle arrest in human MCF7 cells assessed as G2/M phase accumulation at 10 uM after 24 hrs by propidium iodide staining based flow cytometry; assay type: functional
In short: (§2)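 MCF-7 cells were seeded at 1×10^5 cells/mL and treated after 24 h with 5, 10 or 20 μM or 0.1% ethanol for 24 or 48 h. Cells were pooled, fixed in ice-cold 70% ethanol at −20 °C for 24 h, then stained with RNase A and propidium iodide for 30 min at 37 °C in the dark. Flow cytometry used FL-2, ≥10,000 gated cells, and sub-G1/G0G1/G2/M were scored by DNA content. Mean ± SEM of three; one-way ANOVA with Dunnett's test.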

MCF7 [3] = assay: Induction of reactive oxygen species generation in human MCF7 cells assessed as decrease in cell viability at 1 to 20 uM in presence of trolox after 48 hrs by alamarBlue assay; assay type: functional, cell-based; in short: as §1
Homo sapiens [4] = species: Homo sapiens; assay: Disruption of microtubule network in human MCF7 cells at 20 uM after 16 hrs by immunofluorescence analysis; assay type: cell-based
In short: (§3)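 MCF-7 cells were seeded at 1×10^5 cells/mL on chamber slides and treated for 16 h (vehicle 1% ethanol). Cells were fixed 20 min in 4% paraformaldehyde, permeabilised in 0.5% Triton X-100 and blocked in 5% BSA/PBST. Staining used anti-α-tubulin–FITC (DM1A) for 2 h at rt, then Alexa Fluor 488 for 1 h, with DAPI counterstain. Imaging was by confocal microscopy; three independent experiments.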

MCF7 [5] = assay: Cell cycle arrest in human MCF7 cells assessed as G0/G1 phase accumulation at 20 uM after 48 hrs by propidium iodide staining based flow cytometry; assay type: functional; in short: as §2
MCF7 [6] = assay: Cell cycle arrest in human MCF7 cells assessed as G2/M phase accumulation at 5 uM after 24 hrs by propidium iodide staining based flow cytometry; assay type: functional; in short: as §2
Homo sapiens [7] = species: Homo sapiens; assay: Binding affinity to colchicine-binding site of beta tubulin in human HT-29 cells assessed as inhibition of formation of protein-N,N'-Ethylene-bis(iodoacetamide) adduct at 40 uM after 2 hrs by Western blot method; assay type: cell-based
In short: (§4)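 MCF-7 or HT-29 cells were exposed to test agent or ethanol vehicle (0.1% v/v) for 2 h, with MCF-7 seeded at 1×10^6 cells/well overnight beforehand. Selected samples then received N,N'-ethylene-bis(iodoacetamide) for a further 1.5 h. Cells were washed in cold PBS, lysed in Laemmli buffer and run on SDS-PAGE. Three independent experiments.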

Homo sapiens [8] = species: Homo sapiens; assay: Induction of tubulin depolymerization in human MCF7 cells at 5 to 20 uM after 4 hrs by Western blot method; assay type: cell-based
In short: (§5)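 MCF-7 (1×10^6/well) or Jurkat cells were treated for 4 h with 1–20 μM or 0.1% ethanol. Cells were lysed in microtubule-preserving buffer (0.1 M PIPES pH 6.9, 2 M glycerol, 5 mM MgCl2, 2 mM EGTA, 0.5% Triton X-100, 4 μM paclitaxel) and centrifuged at 20,000g for 45 min. Soluble (supernatant) and polymer (pellet) fractions, 30 μg protein each, were immunoblotted for α-tubulin with a GAPDH loading control. Three experiments.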

MCF7 [9] = assay: Induction of apoptosis in human MCF7 cells assessed as downregulation of Bcl2 expression at 10 uM after 48 hrs by Western blot method; assay type: functional, cell-based
In short: (§6)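 MCF-7 cells were seeded at 5×10^5 cells/flask and exposed to 10 μM, vehicle (0.1% ethanol) or no treatment for 48 or 72 h. Cells were lysed in RIPA buffer with protease/phosphatase inhibitors, and equal protein (by BCA) was run on 12% SDS-PAGE. Blots were probed overnight at 4 °C for Bcl-2 (1:500) or Mcl-1 (1:1000), with GAPDH as loading control and ECL detection. Three independent experiments.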

MCF7 [10] = assay: Cell cycle arrest in human MCF7 cells assessed as G2/M phase accumulation at 20 uM after 24 hrs by propidium iodide staining based flow cytometry
Homo sapiens [11] = species: Homo sapiens; assay: Effect on tubulin polymerization in human Jurkat cells at 1; assay type: cell-based; in short: as §5
MCF7 [12] = assay: Cell cycle arrest in human MCF7 cells assessed as G2/M phase accumulation at 20 uM after 48 hrs by propidium iodide staining based flow cytometry
MCF7 [13] = assay: Cell cycle arrest in human MCF7 cells assessed as G0/G1 phase accumulation at 10 uM after 48 hrs by propidium iodide staining based flow cytometry; assay type: functional; in short: as §2
MCF7 [14] = assay: Cell cycle arrest in human MCF7 cells assessed as sub G0/G1 phase accumulation at 20 uM after 48 hrs by propidium iodide staining based flow cytometry; assay type: functional; in short: as §2
MCF7 [15] = assay: Cytotoxicity against human MCF7 cells after 24 hrs by MTT assay; assay type: functional, cell-based; details: MCF7, 24 h
Homo sapiens [16] = species: Homo sapiens; assay: Induction of microtubule depolymerization in human MCF7 cells at 10 uM after 16 hrs by immunofluorescence analysis; assay type: cell-based; in short: as §3
MCF7 [17] = assay: Induction of reactive oxygen species generation in human MCF7 cells assessed as decrease in cell viability at 1 to 20 uM in presence of N-acetyl cysteine after 48 hrs by alamarBlue assay; assay type: functional, cell-based; in short: as §1
MCF7 [18] = assay: Cell cycle arrest in human MCF7 cells assessed as G0/G1 phase accumulation at 20 uM after 24 hrs by propidium iodide staining based flow cytometry; assay type: functional; in short: as §2
MCF-10A [19] = assay: Cytotoxicity in human MCF10A cells at 10 uM after 24 to 48 hrs by alamarBlue assay; assay type: cell-based
In short: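 MCF-10a cells were grown in DMEM/F12 with 5% horse serum, EGF, hydrocortisone, cholera toxin and insulin. They were treated at 1, 5, 10 or 20 μM for 48 h. Read-out was alamarBlue fluorescence, blank-subtracted and expressed as % of ethanol vehicle control. Mean of three independent experiments; unpaired two-tailed t-test.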

Jurkat [20] = assay: Antiproliferative activity in human Jurkat cells assessed as cell viability after 48 hrs by alamarBlue assay; assay type: functional, cell-based
In short: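 Cells were seeded at 2.5×10^4 cells/mL and treated after 24 h with vehicle (0.1% v/v ethanol) or a dose range (0.1–20 μM) for 48 h at 37 °C in 5% CO2. AlamarBlue was added 5 h before the end and read as fluorescence (ex 544/em 590 nm). Media-only blanks were subtracted, and viability is given as % of vehicle. Sextuplicate wells, three independent experiments.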

MCF7 [21] = assay: Cell cycle arrest in human MCF7 cells assessed as sub G0/G1 phase accumulation at 10 uM after 48 hrs by propidium iodide staining based flow cytometry; assay type: functional; in short: as §2
Homo sapiens [22] = species: Homo sapiens; assay: Effect on tubulin polymerization in human MCF7 cells at 1; assay type: cell-based; in short: as §5
Jurkat [23] = assay: Cytotoxicity against human Jurkat cells after 24 hrs by MTT assay; assay type: functional, cell-based
Homo sapiens [24] = species: Homo sapiens; assay: Binding affinity to colchicine-binding site of beta tubulin in human MCF7 cells assessed as inhibition of formation of protein-N,N'-Ethylene-bis(iodoacetamide) adduct at 40 uM after 2 hrs by Western blot method; assay type: cell-based; in short: as §4
Homo sapiens [25] = species: Homo sapiens; assay: Induction of tubulin depolymerization in human Jurkat cells at 5 to 20 uM after 4 hrs by Western blot method; assay type: cell-based; in short: as §5
MCF7 [26] = assay: Cell cycle arrest in human MCF7 cells assessed as G2/M phase accumulation at 5 uM after 48 hrs by propidium iodide staining based flow cytometry; assay type: functional; in short: as §2
MCF7 [27] = assay: Induction of apoptosis in human MCF7 cells assessed as downregulation of Mcl-1 expression at 10 uM after 72 hrs by Western blot method; assay type: functional, cell-based; in short: as §6
MCF7 [28] = assay: Cell cycle arrest in human MCF7 cells assessed as G0/G1 phase accumulation at 10 uM after 24 hrs by propidium iodide staining based flow cytometry; assay type: functional; in short: as §2
MCF7 [29] = assay: Cell cycle arrest in human MCF7 cells assessed as G2/M phase accumulation at 10 uM after 48 hrs by propidium iodide staining based flow cytometry; assay type: functional; in short: as §2
Bos taurus = species: Bos taurus; assay: Induction of bovine tubulin depolymerization at 25 uM measured every 30 secs for 60 mins by spectrophotometry
In short: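 Purified tubulin plus GTP was incubated at 37 °C with test agent or 1% ethanol vehicle. Assembly was followed as absorbance (light scattering) at 340 nm every 30 s for 60 min. Mean of three experiments run in duplicate.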

MCF7 [30] = assay: Antiproliferative activity in human MCF7 cells assessed as cell viability after 48 hrs by alamarBlue assay; assay type: functional, cell-based; details: MCF7, 48 h
In short: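 Cells were seeded at 2.5×10^4 cells/mL and treated after 24 h with vehicle (0.1% v/v ethanol) or a dose range (0.1–20 μM) for 48 h at 37 °C in 5% CO2. Media-only blanks were subtracted, and viability is given as % of vehicle. Sextuplicate wells, three independent experiments.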

MCF7 [31] = assay: Induction of reactive oxygen species generation in human MCF7 cells assessed as decrease in cell viability at 5 to 20 uM in presence of N-acetyl cysteine after 48 hrs by alamarBlue assay; assay type: functional, cell-based; in short: as §1
MCF-10A [32] = assay: Cytotoxicity in human MCF10A cells at 5 uM at 24 hrs by alamarBlue assay; assay type: cell-based
MCF7 [33] = assay: Induction of reactive oxygen species generation in human MCF7 cells assessed as decrease in cell viability at 5 to 20 uM in presence of trolox after 48 hrs by alamarBlue assay; assay type: functional, cell-based; in short: as §1
MCF-10A [34] = assay: Cytotoxicity in human MCF10A cells at 5 uM at 48 hrs by alamarBlue assay; assay type: cell-based
MCF-10A [35] = assay: Cytotoxicity in human MCF10A cells at 1 uM after 24 to 48 hrs by alamarBlue assay; assay type: cell-based
Homo sapiens [36] = species: Homo sapiens; assay: Induction of tubulin depolymerization in human Jurkat cells at 1 uM after 4 hrs by Western blot method; assay type: cell-based; in short: as §5
Homo sapiens [37] = species: Homo sapiens; assay: Induction of tubulin depolymerization in human MCF7 cells at 1 uM after 4 hrs by Western blot method; assay type: cell-based; in short: as §5
MCF7 [38] = assay: Induction of reactive oxygen species generation in human MCF7 cells assessed as decrease in cell viability at 1 to 10 uM in presence of N-acetyl cysteine after 48 hrs by alamarBlue assay; assay type: functional, cell-based
In short: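 MCF-7 cells seeded at 2.5×10^4 cells/mL, left overnight to adhere. After 23 h, pre-treated 1 hr with NAC (1 mM; 100 mM stock in sterile water), then compound for 48 h at 37 °C in 5% CO₂. alamarBlue added 5 h before endpoint, fluorescence ex 544/em 590 nm, blank subtracted. Viability as % of ethanol vehicle control, mean of three independent experiments.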

COc1cc(C(=O)/C=C/c2ccc(N(C)C)cc2)cc(OC)c1OC
Activity (MCF7 [1]): inactive

COc1cc(/C=C/C(=O)N2CCC=CC2=O)cc(OC)c1OC [PIPLARTINE]
Activity (MCF7 [2]): 16% | Activity (MCF7 [3]): Active | Activity (Homo sapiens [4]): Active | Activity (MCF7 [5]): 19% | Activity (MCF7 [6]): 13% | inhibition (Homo sapiens [7]): inactive | Activity (Homo sapiens [8]): Active | Activity (MCF7 [9]): Active | Activity (MCF7 [10]): 12% | Activity (Homo sapiens [11]): inactive | Activity (MCF7 [12]): 10% | Activity (MCF7 [13]): 21% | Activity (MCF7 [14]): 4.9% | IC50 (MCF7 [15]): 8 µM | Activity (Homo sapiens [16]): Active | Activity (MCF7 [17]): inactive | Activity (MCF7 [18]): 15% | Activity (MCF-10A [19]): 90% | IC50 (Jurkat [20]): 1.4 µM | Activity (MCF7 [21]): 4.3% | Activity (Homo sapiens [22]): inactive | IC50 (Jurkat [23]): 5 µM | inhibition (Homo sapiens [24]): inactive | Activity (Homo sapiens [25]): Active | Activity (MCF7 [26]): 6% | Activity (MCF7 [27]): Active | Activity (MCF7 [28]): 16% | Activity (MCF7 [29]): 15% | Activity (Bos taurus): Active | IC50 (MCF7 [30]): 1.2 µM

COc1cc(/C=C/C(=O)c2ccccc2)cc(OC)c1OC
Activity (MCF7 [1]): inactive

COc1cc(OC)c(OC)cc1/C=C/C(=O)N1CCC=CC1=O
Activity (MCF7 [31]): inactive | Activity (MCF-10A [32]): > 90% | Activity (MCF7 [33]): inactive | Activity (MCF-10A [34]): > 80% | Activity (MCF-10A [35]): Non-Toxic | IC50 (MCF7 [30]): 3.4 µM

COC(=O)Nc1nc2cc(C(=O)c3cccs3)ccc2[nH]1
Activity (Homo sapiens [36]): Active | Activity (Homo sapiens [37]): Active

COc1cc2c(c(OC)c1OC)-c1ccc(OC)c(=O)cc1[C@@H](NC(C)=O)CC2
Activity (MCF7 [38]): inactive

From ChEMBL document CHEMBL4041479, “Piperlongumine (piplartine) and analogues: Antiproliferative microtubule-destabilising agents” (Eur J Med Chem, 2017)
